The record followed here is ChEMBL document CHEMBL1773068, “Drug to genome to drug: discovery of new antiplasmodial compounds” (J Med Chem, 2011).

One test concerns Plasmodium falciparum. The test can be described thus: Antiplasmodial activity against chloroquine-susceptible Plasmodium falciparum GHA strain infected in human erythrocytes after 72 hrs by spectrophotometry. The class given is functional, organism-based. The settings on record: read-out: IC50. The gist of the method:
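P. falciparum cultured in human A+ erythrocytes in RPMI-1640 with 10% human serum, 37 °C, low oxygen (3% O2, 4% CO2, 93% N2). Infected red cell suspension (1% parasitemia, 2% hematocrit) incubated with compounds 72 h, then frozen. Growth read by Malstat method: NBT/PES added, 2 h in dark, absorbance at 655 nm. IC50 from duplicate determinations.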

In a further test the test system is MRC5. Put plainly: Cytotoxicity against human MRC5 SV2 cells after 72 hrs. The test is classed as cell-based. To be noted: MRC5, 72 h. The procedure, abridged: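 MRC-5 SV2 human fetal lung fibroblasts grown in MEM with L-glutamine, NaHCO3 and 5% FCS at 37 °C, 5% CO2. 10^4 cells/well seeded onto prediluted compounds, 72 h at 37 °C. Viability by resazurin added for 24 h, fluorescence at ex 530/em 590 nm. IC50 from duplicate determinations.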

Regarding `NCCCC[C@H]1NC(=O)[C@H]2Cc3c([nH]c4ccccc34)[C@@H](c3ccc4c(c3)OCO4)N2C1=O`, the IC50 was 4 µM in the test on Plasmodium falciparum and greater than 64 µM in the test with MRC5.

For the compound `O=C1[C@H]2Cc3c([nH]c4ccccc34)[C@@H](c3ccc4c(c3)OCO4)N2C(=O)CN1[C@H]1CCN(Cc2ccccc2)C1`, the IC50 in the test on Plasmodium falciparum was 10 µM; in the test with MRC5, greater than 64 µM.

For `O=C1[C@H]2Cc3c([nH]c4ccccc34)[C@@H](c3ccc4c(c3)OCO4)N2C(=O)CN1c1cccc(CN2CCNCC2)c1`, the IC50 is 10 µM in the test on Plasmodium falciparum and 8 µM in the test on MRC5.

With `O=C1[C@H]2Cc3c([nH]c4ccccc34)[C@@H](c3ccc4c(c3)OCO4)N2C(=O)CN1c1ccsc1`, the IC50 in the test on Plasmodium falciparum and in the test on MRC5 was greater than 64 µM each time.

For the compound `Cc1cccc(N2CC(=O)N3[C@H](c4ccc5c(c4)OCO5)c4[nH]c5ccccc5c4C[C@@H]3C2=O)c1`, the IC50 in the test on Plasmodium falciparum and with MRC5 was greater than 64 µM throughout.

Consider `O=C1[C@H]2Cc3c([nH]c4ccccc34)[C@H](c3ccc4c(c3)OCO4)N2C(=O)CN1[C@@H]1CCN(Cc2ccccc2)C1`, for which the IC50 in the test on Plasmodium falciparum is 50 µM; in the test with MRC5 it was greater than 64 µM.

As for `O=C1N[C@@H](COCc2ccccc2)C(=O)N2[C@H](c3ccc4c(c3)OCO4)c3[nH]c4ccccc4c3C[C@H]12`, the IC50 in the test on Plasmodium falciparum and in the test with MRC5 was greater than 64 µM in each case.

For the compound `O=C1NCC(=O)N2[C@H](c3ccc4c(c3)OCO4)c3[nH]c4ccccc4c3C[C@H]12` [NORTADALAFIL], the IC50 in the test on Plasmodium falciparum and in the test on MRC5 was greater than 64 µM throughout.

In the case of `O=C1N[C@@H](Cc2c[nH]c3ccccc23)C(=O)N2[C@H](c3ccc4c(c3)OCO4)c3[nH]c4ccccc4c3C[C@H]12`, the IC50 in the test on Plasmodium falciparum worked out at 25 µM; in the test on MRC5, 35 µM.

Consider `O=C1[C@H]2Cc3c([nH]c4ccccc34)[C@@H](c3ccc4c(c3)OCO4)N2C(=O)CN1c1cncnc1`, for which the IC50 was 56 µM in the test on Plasmodium falciparum and greater than 64 µM in the test on MRC5.

Take `O=C1[C@H]2Cc3c([nH]c4ccccc34)[C@@H](c3ccc4c(c3)OCO4)N2C(=O)CN1c1ccc(N2CCNCC2)cc1`: the IC50 was 7 µM with Plasmodium falciparum and 8 µM with MRC5.

Take `CN(CCN1CC(=O)N2[C@H](c3ccc4c(c3)OCO4)c3[nH]c4ccccc4c3C[C@@H]2C1=O)Cc1ccccc1`: the values for the IC50 with Plasmodium falciparum and in the test with MRC5 were 7 µM and greater than 64 µM, respectively.

Turning to `O=C1[C@H]2Cc3c([nH]c4ccccc34)[C@@H](c3ccc4c(c3)OCO4)N2C(=O)CN1CCc1ccc(O)cc1`, the figures for the IC50 in the test with Plasmodium falciparum and in the test with MRC5 were 16 µM and greater than 64 µM, respectively.

For `COc1ccc(N2CC(=O)N3[C@H](c4ccc5c(c4)OCO5)c4[nH]c5ccccc5c4C[C@@H]3C2=O)cc1`, the IC50 in the test on Plasmodium falciparum and in the test with MRC5 was greater than 64 µM throughout.

On to `O=C1[C@H]2Cc3c([nH]c4ccccc34)[C@@H](c3ccc4c(c3)OCO4)N2C(=O)CN1c1cccc(Cl)c1`, for which the IC50 in the test with Plasmodium falciparum and in the test with MRC5 was greater than 64 µM in each case.

On to `Cn1c2c(c3ccccc31)C[C@@H]1C(=O)N([C@@H]3CCN(Cc4ccccc4)C3)CC(=O)N1[C@@H]2c1ccc2c(c1)OCO2`, for which the IC50 is 9 µM in the test on Plasmodium falciparum and greater than 64 µM in the test on MRC5.

As for `O=C1[C@H]2Cc3c([nH]c4ccccc34)[C@@H](c3ccc4c(c3)OCO4)N2C(=O)CN1CCN1CCOCC1`, the IC50 in the test with Plasmodium falciparum is 22 µM; in the test with MRC5, greater than 64 µM.

`O=C1[C@H]2Cc3c([nH]c4ccccc34)[C@@H](c3ccc4c(c3)OCO4)N2C(=O)CN1C1CCNCC1`: the values for the IC50 with Plasmodium falciparum and with MRC5 were 32 µM and greater than 64 µM, respectively.

For `O=C1[C@H]2Cc3c([nH]c4ncccc34)[C@@H](c3ccc4c(c3)OCO4)N2C(=O)CN1[C@@H]1CCN(Cc2ccccc2)C1`, the IC50 with Plasmodium falciparum amounted to 0.97 µM; with MRC5 it was 22 µM.

`CN1CC(=O)N2[C@H](c3ccc4c(c3)OCO4)c3[nH]c4ccccc4c3C[C@@H]2C1=O` [TADALAFIL]: the IC50 in the test with Plasmodium falciparum and in the test with MRC5 was greater than 64 µM each time.

Turning to `CC(C)(C)OC(=O)N1CCN(c2ccc(N3CC(=O)N4[C@H](c5ccc6c(c5)OCO6)c5[nH]c6ccccc6c5C[C@@H]4C3=O)cc2)CC1`, the IC50 in the test on Plasmodium falciparum and in the test with MRC5 was greater than 64 µM each time.

As for `O=C1[C@H]2Cc3c([nH]c4ccc(Br)cc34)[C@@H](c3ccc4c(c3)OCO4)N2C(=O)CN1[C@@H]1CCN(Cc2ccccc2)C1` (mixture of isomers), the IC50 worked out at 7 µM in the test on Plasmodium falciparum and 10 µM in the test with MRC5.

For `CCCCc1ccc(N2CC(=O)N3[C@H](c4ccc5c(c4)OCO5)c4[nH]c5ccccc5c4C[C@@H]3C2=O)cc1`, the IC50 in the test with Plasmodium falciparum and in the test on MRC5 was greater than 64 µM each time.

As for `Cn1ccnc1CN1CCC(N2CC(=O)N3[C@H](c4ccc5c(c4)OCO5)c4[nH]c5ccccc5c4C[C@@H]3C2=O)CC1`, the IC50 in the test with Plasmodium falciparum was 4 µM; in the test on MRC5 it was 62 µM.

Take `O=C1[C@H]2Cc3c([nH]c4ccccc34)[C@@H](c3ccc4c(c3)OCO4)N2C(=O)CN1c1ccc(Cl)cc1`: the figures for the IC50 in the test on Plasmodium falciparum and in the test with MRC5 were 60 µM and greater than 64 µM, respectively.

With `CCCCN1CC(=O)N2[C@H](c3ccc4c(c3)OCO4)c3[nH]c4ccccc4c3C[C@@H]2C1=O`, the IC50 with Plasmodium falciparum and in the test with MRC5 was greater than 64 µM each time.

Consider `O=C1[C@H]2Cc3c([nH]c4ccccc34)[C@@H](c3ccc4c(c3)OCO4)N2C(=O)CN1c1ccccc1`, for which the IC50 in the test on Plasmodium falciparum and in the test on MRC5 was greater than 64 µM each time.

For the compound `CC(C)(C)OC(=O)CC[C@@H]1NC(=O)[C@H]2Cc3c([nH]c4ccccc34)[C@@H](c3ccc4c(c3)OCO4)N2C1=O`, the IC50 is 60 µM in the test on Plasmodium falciparum and greater than 64 µM in the test on MRC5.

Consider `CC(C)(C)OC(=O)N1CCN(Cc2cccc(N3CC(=O)N4[C@H](c5ccc6c(c5)OCO6)c5[nH]c6ccccc6c5C[C@@H]4C3=O)c2)CC1`, for which the IC50 was 23 µM in the test on Plasmodium falciparum and greater than 64 µM with MRC5.

Take `O=C1[C@H]2Cc3c([nH]c4ccccc34)[C@@H](c3ccc4c(c3)OCO4)N2C(=O)CN1CCCn1ccnc1`: the results for the IC50 in the test on Plasmodium falciparum and in the test with MRC5 were 9 µM and greater than 64 µM, respectively.

On to `O=C1[C@H]2Cc3c([nH]c4ccccc34)[C@@H](c3ccc4c(c3)OCO4)N2C(=O)CN1[C@@H]1CCNC1`, for which the results for the IC50 with Plasmodium falciparum and in the test on MRC5 were 12 µM and greater than 64 µM, respectively.

On to `O=C1[C@H]2Cc3c([nH]c4ccccc34)[C@@H](c3ccc4c(c3)OCO4)N2C(=O)CN1Cc1ccc(N2CCOCC2)cc1`, for which the IC50 is 9 µM with Plasmodium falciparum and greater than 64 µM in the test on MRC5.

As to `O=C1[C@H]2Cc3c([nH]c4cc(F)ccc34)[C@@H](c3ccc4c(c3)OCO4)N2C(=O)CN1[C@@H]1CCN(Cc2ccccc2)C1` (mixture of isomers), the IC50 in the test on Plasmodium falciparum came to 1.26 µM; with MRC5 it was 16 µM.

For the compound `O=C1[C@H]2Cc3c([nH]c4ccccc34)[C@@H](c3ccc4c(c3)OCO4)N2C(=O)CN1c1ccc(C(F)(F)F)cc1`, the IC50 in the test with Plasmodium falciparum and in the test with MRC5 was greater than 64 µM each time.

As for `CN(CCCN1CC(=O)N2[C@H](c3ccc4c(c3)OCO4)c3[nH]c4ccccc4c3C[C@@H]2C1=O)Cc1ccccc1`, the IC50 in the test with Plasmodium falciparum and with MRC5 was 8 µM in each case.

The IC50 is the point on the concentration scale where inhibition reaches its midpoint.
